Reference: ChEMBL document CHEMBL3045276, “Synthesis and biological activity of some novel trifluoromethyl-substituted 1,2,4-triazole and bis(1,2,4-triazole) Mannich bases containing piperazine rings” (2010)

How the values were obtained:
Assay type in all cases: functional
[1] = tested on: Ascochyta; test: Fungicidal activity against Ascochyta […] in cucumber plant two seed leaves stage assessed as control efficacy from disease indices at 500 ug/mL at 18 to 30 degC and above 80%RH relative to control; details: read-out: GI
How it was run: (§1)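 Cucumber seeds germinated (soaked 2 h in water at 50 °C, kept moist 24 h at 28 °C) and grown in 1:1 vermiculite/peat; two-seed-leaf plants sprayed at 500 μg/mL, then inoculated 2 h later by spraying conidial (C. cassiicola, A. citrullina, P. cubensis), bacterial (P. syringae) or mycelial (S. sclerotiorum) suspension. Held 18-30 °C, >80% RH; four repeats; control efficacy = (CK−PT)/CK×100 from disease indices once untreated plants fully symptomatic.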

[2] = tested on: Sclerotinia sclerotiorum; test: Fungicidal activity against Sclerotinia sclerotiorum in cucumber plant two seed leaves stage assessed as control efficacy from disease indices at 500 ug/mL at 18 to 30 degC and above 80%RH relative to control; details: read-out: GI; how it was run: as §1
[3] = tested on: Echinochloa crus-galli; test: Herbicidal activity against Echinochloa crus-galli (barnyard grass) assessed as inhibition of seedling growth at 100 ug/mL at 28 degC
How it was run: (§2)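 Ten barnyardgrass seeds placed in cup over glass beads and filter paper holding 5 mL aqueous test solution (emulsified if needed); germinated 65 h at 28 ± 1 °C under light. Mean above-ground seedling height per cup measured; inhibition percentage derived.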

[4] = tested on: Pseudoperonospora cubensis; test: Fungicidal activity against Pseudoperonospora cubensis in cucumber plant two seed leaves stage assessed as control efficacy from disease indices at 500 ug/mL at 18 to 30 degC and above 80%RH relative to control; details: read-out: GI; how it was run: as §1
[5] = tested on: Brassica rapa subsp. oleifera; test: Herbicidal activity against Brassica rapa subsp. oleifera assessed as inhibition of root growth at 100 ug/mL at 28 degC
How it was run: (§3)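 Rape seeds soaked 4 h in distilled water, then 15 per 6 cm dish on filter paper wetted with 2 mL aqueous test solution (emulsified if needed); germinated 65 h at 28 ± 1 °C in darkness. Mean length of 10 roots per dish measured; percentage inhibition calculated against distilled-water check.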

[6] = tested on: Brassica rapa subsp. oleifera; test: Herbicidal activity against Brassica rapa subsp. oleifera assessed as inhibition of root growth at 10 ug/mL at 28 degC; how it was run: as §3
[7] = tested on: Corynespora cassiicola; test: Fungicidal activity against Corynespora cassiicola in cucumber plant two seed leaves stage assessed as control efficacy from disease indices at 500 ug/mL at 18 to 30 degC and above 80%RH relative to control; details: read-out: GI; how it was run: as §1
[8] = tested on: Echinochloa crus-galli; test: Herbicidal activity against Echinochloa crus-galli (barnyard grass) assessed as inhibition of seedling growth at 10 ug/mL at 28 degC; how it was run: as §2
[9] = tested on: Pseudomonas amygdali pv. lachrymans; test: Fungicidal activity against Pseudomonas syringae pv. lachrymans in cucumber plant two seed leaves stage assessed as control efficacy from disease indices at 500 ug/mL at 18 to 30 degC and above 80%RH relative to control; details: read-out: GI; how it was run: as §1

SMILES: Cc1cc(C)nc(N2CCN(Cn3nc(C(F)(F)F)n(/N=C/c4ccccc4)c3=S)CC2)n1
- inhibition of growth at 500 µg/mL [1]: 61.5%
- inhibition of growth at 500 µg/mL [2]: 48%
- inhibition at 100 µg/mL [3]: 9.8%
- inhibition of growth at 500 µg/mL [4]: 74.1%
- inhibition at 100 µg/mL [5]: 71.1%
- inhibition at 10 µg/mL [6]: 36.9%
- inhibition of growth at 500 µg/mL [7]: 22.1%
- inhibition at 10 µg/mL [8]: 0%
- inhibition of growth at 500 µg/mL [9]: 55%
